The text below walks through data of paper PMC6104635 (ACS chemical neuroscience, 2018).

Structures are written as SMILES.

In one data set the target is T1, rat M5 (Rattus norvegicus, UniProt P08911).
T1 sequence (P08911 1-531): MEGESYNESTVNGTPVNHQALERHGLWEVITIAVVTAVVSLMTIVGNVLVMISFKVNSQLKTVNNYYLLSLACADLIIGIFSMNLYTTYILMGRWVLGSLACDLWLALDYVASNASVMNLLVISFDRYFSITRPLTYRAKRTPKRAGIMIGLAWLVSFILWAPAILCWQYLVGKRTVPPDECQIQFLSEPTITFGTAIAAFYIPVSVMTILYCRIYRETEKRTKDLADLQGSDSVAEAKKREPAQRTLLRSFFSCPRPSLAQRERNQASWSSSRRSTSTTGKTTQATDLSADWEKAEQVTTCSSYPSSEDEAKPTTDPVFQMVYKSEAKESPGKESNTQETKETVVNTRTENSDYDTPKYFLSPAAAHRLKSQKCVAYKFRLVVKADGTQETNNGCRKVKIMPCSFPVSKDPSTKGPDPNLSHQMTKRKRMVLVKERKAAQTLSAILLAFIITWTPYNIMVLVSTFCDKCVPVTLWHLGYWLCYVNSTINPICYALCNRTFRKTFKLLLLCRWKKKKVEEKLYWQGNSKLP
Put plainly: calcium mobilization assay, rM5-CHO cells, FDSS7000. Format: cell-based. Particulars: functional calcium assay, n = 3. A digest of the protocol:
(§1)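 CHO cells stably expressing human or rat M5 were grown in Ham's F-12 with 10% FBS, 20 mM HEPES and 500 μg/mL G418 (37 °C, 5% CO2), then plated at 20 000 cells/well without G418 the day before. Cells were loaded with 1.15 μM Fluo-4 AM for 45 min at 37 °C in HBSS, 20 mM HEPES and 2.5 mM probenecid. Test compound was given as a 10-point 1:3 series from 30 μM final for 2.5 min, then ACh EC20 for 1 min, with calcium read on FDSS7000. EC50 and efficacy came from a four-parameter logistic fit.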
A general note: Calcium flux is commonly read through the fluorescence of an indicator in the cells.

Data set [1] is described as follows: metabolite identification in rat hepatic microsomes. Format: in vitro ADME. Particulars: rat and human hepatic microsomes, result in words. The essentials:
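Test compound was incubated with rat hepatic microsomes, run alongside human microsomes. Metabolite structures were proposed from LC-UV/MSn data, and major metabolites were assigned by relative peak areas.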

A further data set in a line: rat brain distribution. It counts as in vivo. Particulars: male, Sprague-Dawley, brain and plasma. A digest of the protocol: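 Male Sprague–Dawley rats received a single IV or IP cassette dose of 0.20–0.25 mg/kg, with n = 1 animal per cassette. Vehicle was ethanol/PEG400/DMSO, with excipient levels adjusted for solubility, at 0.5 mL/kg iv or 3 mL/kg ip. Plasma and brain were sampled nonserially and quantified by LC-MS/MS (positive ESI, MRM).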

A short description of data set [2]: plasma protein binding, human. It counts as in vitro ADME.
For the next data set, the target named is T2, human M5 (Homo sapiens, UniProt P08912).
T2 sequence (P08912 1-532): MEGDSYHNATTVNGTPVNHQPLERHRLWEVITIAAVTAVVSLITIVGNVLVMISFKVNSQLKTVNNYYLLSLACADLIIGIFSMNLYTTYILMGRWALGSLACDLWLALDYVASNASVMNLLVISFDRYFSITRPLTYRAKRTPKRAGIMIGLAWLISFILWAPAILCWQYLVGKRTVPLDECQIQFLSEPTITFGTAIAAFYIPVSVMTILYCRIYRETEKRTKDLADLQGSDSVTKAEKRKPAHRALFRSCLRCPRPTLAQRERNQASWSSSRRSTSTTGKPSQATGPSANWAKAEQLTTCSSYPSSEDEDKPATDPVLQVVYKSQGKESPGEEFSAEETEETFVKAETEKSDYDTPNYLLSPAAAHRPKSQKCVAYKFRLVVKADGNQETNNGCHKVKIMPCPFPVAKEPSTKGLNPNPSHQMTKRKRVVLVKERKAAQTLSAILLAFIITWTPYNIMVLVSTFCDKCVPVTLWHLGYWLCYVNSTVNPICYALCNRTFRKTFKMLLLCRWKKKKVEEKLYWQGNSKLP
Put plainly: calcium mobilization assay, hM5-CHO cells, FDSS7000. Format: cell-based. The essentials:
as §1

Data set [3] in a line: brain homogenate binding, rat. It counts as in vitro ADME.
Data set [4] can be described thus: plasma protein binding, rat. It counts as in vitro ADME.
Data set [5] is described as follows: hepatic microsomal intrinsic clearance, human. Format: in vitro ADME. Particulars: based on microsomal intrinsic clearance (CLint).
The subject of the next data set is hM5. Particulars: read-out: hM5 EC50; 96 well-format FlexStation II, initial optimization; cited from earlier work.

Regarding `CCN(C(=O)C1CCN(S(=O)(=O)c2ccc3[nH]ncc3c2)CC1)[C@@H]1CCc2ccccc21` [Compound 8, N-Ethyl-N-[(1R)-indan-1-yl]-1-(1H-indazol-5-ylsulfonyl)-piperidine-4-carboxamide], at rat M5 (PAM), the “rM5 % ACh Max” value is reported as 63% ± 3%. For the same molecule, the EC50 is 409 nM at rat M5 (rM5 EC50, PAM); 380 nM at rat M5 (rM5 pEC50 ± SEM, PAM); 481 nM at human M5 (hM5 EC50, PAM, functional calcium assay, n = 3); 457 nM on human M5 (hM5 pEC50 ± SEM, PAM, functional calcium assay, n = 3). For the same molecule, the “metabolism in MetID studies” value in data set [1] was “extensive oxidative metabolism”. In the data set “rat brain distribution”, the partition ratio (Kp) turned out to be 0.17. In the data set “rat brain distribution”, this molecule had a Kp uu of 0.07. Also, the fraction unbound in data set [2] is 0.019; in data set [3], 0.017; in [4], 0.043. In addition, the “predicted hepatic clearance CLhep, human” value in [5] was 20.8 mL/min/kg.
On to `CCN(Cc1ccccc1C(F)(F)F)C(=O)C1CCN(S(=O)(=O)c2ccc3[nH]ncc3c2)CC1` [ML380, 1-((1H-indazol-5-yl)sulfonyl)-N-ethyl-N-(2-(trifluoromethyl)benzyl)piperidine-4-carboxamide, reference compound], for which the EC50 in the data set with hM5 was 190 nM; at human M5 (hM5 EC50, PAM, 384-well FDSS7000) it was 1100 nM. For the same molecule, at human M5 (FDSS7000 versus FlexStation II conditions), the “rightward shift in M5 PAM potency” value is listed as ~ 5 fold.

A word on the EC50: it is the midpoint of the concentration-response curve. The term Kp denotes the ratio of the level in a tissue or fluid to that in plasma or blood. The term fraction unbound denotes free concentration divided by total concentration. Read a low fraction unbound as extensive binding.
